High-throughput results deposited in PubChem BioAssay by several laboratories.
NPY Y2 blocker – NPY-Y2 receptor antagonists, primary screen, cell-based; Neuropeptide Y receptor type 2 (Homo sapiens), P49146; NPY-Y2 expressing cells, antagonist mode; inhibition, % at 2.7 µM; 140,000 compounds, 0.99% hits; AID 793, 2007; in the data active means inhibition above about 17%;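 further: 0% = vehicle with agonist challenge and 100% = reference antagonist with challenge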
EP2 antag – human EP2 receptor antagonists, primary screen, TR-FRET cAMP, C6 glioma cells. inhibition, % at 25 µM. Prostaglandin E2 receptor EP2 subtype (Homo sapiens), P43116. C6 glioma cells expressing human EP2; cells stimulated with saturating PGE2. 260,000 compounds, 0.52% hits;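 active means percent inhibition above 40 after rounding to a whole number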;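 further: rat C6 glioma host cells with rolipram phosphodiesterase inhibitor present; the protocol text gives 20 µM as final concentration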
NPY-Y1 antag – NPY-Y1 receptor antagonists, primary screen, cell-based. HEK293-CNG Y1 cells, membrane potential fluorescence; NPY at EC95, then isoproterenol. 200,000 compounds, 1% hits. inhibition, % at 3.6 µM;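 active means inhibition above the campaign mean inhibition of all tested compounds plus 3 SD, cut at about 20% in these data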;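 further: 0% = DMSO wells given NPY plus isoproterenol and 100% = isoproterenol alone without NPY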
Target sequence (P25929 whole entry, looked up): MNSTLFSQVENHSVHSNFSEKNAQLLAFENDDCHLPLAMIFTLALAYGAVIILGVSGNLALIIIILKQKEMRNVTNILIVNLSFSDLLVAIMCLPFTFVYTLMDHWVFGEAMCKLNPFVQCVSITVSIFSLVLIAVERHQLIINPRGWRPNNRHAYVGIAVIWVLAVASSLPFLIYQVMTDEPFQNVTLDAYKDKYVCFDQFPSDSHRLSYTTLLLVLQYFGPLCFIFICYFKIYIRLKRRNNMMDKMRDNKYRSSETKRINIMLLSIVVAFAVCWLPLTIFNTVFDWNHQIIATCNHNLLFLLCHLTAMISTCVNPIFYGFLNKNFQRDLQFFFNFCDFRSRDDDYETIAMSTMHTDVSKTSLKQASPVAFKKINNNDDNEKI
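Benchmarks – high control isoproterenol alone, low control NPY with isoproterenol · Material – HEK293 Y1/CNG channel cell line · Times – dye 3 h, compound 60 min room temperature, stimulation 45 min · Probe or stimulus – NPY (25 nM), isoproterenol (1 µM), Ro 20-1724 (25 µM) · Evaluation – % inhibition of NPY effect · Signal – fluorescence, membrane potential probe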
NPY2 pot ag – NPY-Y2 potentiators or agonists, primary screen, cell-based. Neuropeptide Y receptor type 2 (Homo sapiens), P49146. cells expressing NPY-Y2, potentiator/agonist read-out. activation, % at 3.6 µM. 220,000 compounds, 0.45% hits; in the data active means activation above about 27%;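 further: cells stimulated with NPY near EC25 plus isoproterenol at EC100; 0% = vehicle plus submaximal agonist and 100% = vehicle plus saturating agonist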
NPY-Y1 PAM-ag – NPY-Y1 receptor potentiators or agonists, primary screen, cell-based. NPY-Y1 expressing cells, potentiator/agonist activation. 220,000 compounds, 0.37% hits. activation, % at 3.6 µM; in the data active means activation above about 33%, passing the limit was not always enough;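 further: cells stimulated with NPY at EC10 then isoproterenol at EC100; 0% = low agonist plus stimulus and 100% = saturating agonist plus stimulus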
EP2 modulator – EP2 receptor modulators, cAMP readout, primary screen, cell-based, HTRF cAMP, PGE2 stimulation; EP2-expressing cells, cAMP HTRF FRET, PGE2 co-stimulation; 260,000 compounds, 0.83% hits; induction, % at 25 µM; Prostaglandin E2 receptor EP2 subtype (Homo sapiens), P43116;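 active means compounds whose cAMP rise, as percent of the full-agonist control response, exceeds 60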;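 further: rat C6 glioma line stably carrying human EP2 under a CMV promoter; the protocol text gives 20 µM as final concentration; 100% = response of wells given 1 µM PGE2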
The depositor's hits bear a star; . = no result shown. Only some compounds are listed: those with a hit (about 2.8% of all), similar ones and a draw of the others.

SMILES	NPY Y2 blocker	EP2 antag	NPY-Y1 antag	NPY2 pot ag	NPY-Y1 PAM-ag	EP2 modulator
Cn1c(COc2ccccc2)nnc1SCC(=O)NNC(=O)C1CCCCC1	.	3	3	5	5	22
N=C(N)SCc1ccc(Cl)cc1Cl (tested in a mixture with another compound)	.	53*	.	.	.	-32
Clc1ccc(Cn2cc(/C=N/n3cnnc3)c3ccccc32)cc1	1	12	6	13	1	37
C1CCN(c2nc(N3CCCC3)nc(N3CCNCC3)n2)C1	3	5	-8	69*	79*	25
COc1cc(C(=O)Nc2sc(C(=O)Nc3cccc(C)c3C)c(C)c2C#N)cc(OC)c1OC	.	5	.	.	.	-11
O=C(C[N+]1(c2ccccc2)CCOCC1)c1ccccc1	.	53*	.	.	.	15
COc1ccc(OCC(O)Cn2c(=N)n(CCN3CCCCC3)c3ccccc32)cc1 (stereo not drawn)	19*	14	34*	-20	-43	-29
CCn1c2ccccc2c2cc(NC(=O)CSc3nnc(-c4ccc(OC)c(OC)c4)n3N)ccc21	-7	6	-5	12	14	-64
COc1ccc2nc3cc(Cl)ccc3c(Nc3ccc(O)c(CN4CCN(C)CC4)c3)c2c1	.	90*	.	.	.	-34
CSc1nnc2c3ccccc3n(CCc3ccccc3)c2n1	28*	5	29*	-12	-20	35
Cc1ccccc1Cn1cc(/C=N/n2cnnc2)c2ccccc21	3	7	1	2	-10	64*
CCOc1ccccc1CN1CCc2c(nc(N3CCC(C)CC3)[nH]c2=O)C1	.	4	.	.	.	23
CCOc1ccc(NC(=O)N2CCC(NC(=O)c3ccc(F)cc3)CC2)cc1	.	7	.	.	.	-64
Cn1c(C(=O)N(Cc2ccccc2)Cc2ccccn2)cc2sccc21	11	5	-1	12	16	43
COc1ccc(CCNS(=O)(=O)c2ccc3c(c2)OCCO3)cc1	9	.	3	-18	-27	-29
Cc1ccccc1NC1=NC(=S)N(c2ccccc2)C12CCCCC2	-1	9	6	19	-4	62*
COc1c(Cl)cc(C(=O)Nc2cccc(C)n2)cc1Cl	.	10	.	.	.	-26
CC(=O)n1cc(N(C(=O)CCl)c2ccc([N+](=O)[O-])cc2)c2ccccc21	.	14	.	54*	69*	-31
N#Cc1c(Cl)c(Cl)c2nnc(-c3ccc(Br)cc3)n2c1Cl	4	118*	-1	-12	-6	-50
COc1cccc(CN2CCN(C(=O)c3ccco3)[C@@H](C)C2)c1	.	.	.	.	.	-62
COc1cc(C)c(S(=O)(=O)NCc2ccc3c(c2)OCO3)c(C)c1C	.	6	.	.	.	6
CCOc1cccc2sc(N(CCCN(C)C)C(=O)c3ccc(S(=O)(=O)N(C)c4ccccc4)cc3)nc12	.	18	21*	-18	-34	-69
N#Cc1nc(-c2ccco2)oc1N1CCC(Cc2ccccc2)CC1	20*	1	21*	-20	-23	-29
COc1ccccc1Nc1nc2ccc(C)cc2cc1C#N	2	.	-5	-22	-16	61*
CCSc1nnc(NC(=O)CCc2ccccc2)s1	4	9	-1	16	-20	9
SMILES	NPY Y2 blocker	EP2 antag	NPY-Y1 antag	NPY2 pot ag	NPY-Y1 PAM-ag	EP2 modulator
Clc1ccc(CN2CCCN(Cc3ccc(Cl)cc3)C2c2cc3ccccc3c3ccccc23)cc1	.	51*	.	.	.	12
Cc1cccc(N2CCN(c3nc4ccccc4n4cnnc34)CC2)c1C	0	11	2	5	-1	63*
O=Cc1cccc(OC(=O)c2ccc(Cl)cc2Cl)c1	-1	7	-1	-5	9	64*
COc1ccccc1NC(=O)CSc1nc(-c2cccs2)cc(C(F)(F)F)n1	.	11	.	.	.	-60
COc1ccccc1C1(O)CCCN(C(=O)COc2ccc3nsnc3c2)C1 (stereo not drawn)	.	55*	.	.	.	-60
O=C(Cn1ncc2cccn2c1=O)Nc1ccc(N2CCCCC2)cc1	.	5	.	.	.	-11
CCCC(c1nnnn1C1CCCCC1)N1CCN(C2CCCC2)CC1 (stereo not drawn)	13	13	17	-7	-38	11
COC(=O)c1sc(N2C(=O)C(=O)/C(=C(\O)c3ccc(OC)c(C)c3)C2c2cccnc2)nc1C (stereo not drawn)	.	53*	.	.	.	8
O=C(Nc1ccc(F)cc1)N(Cc1ccco1)Cc1cc2cc3c(cc2[nH]c1=O)OCCO3	.	14	.	.	.	15
COc1ccc(C(C(=O)NC2CCCC2)N(Cc2ccccc2)C(=O)c2nsc(Cl)c2Cl)cc1 (stereo not drawn)	28*	6	36*	-45	-46	52
COCc1c(C(=O)OC/C(O)=C(\C#N)c2nc3ccccc3[nH]2)oc2ccccc12	.	5	20*	-23	-10	-54
CCN(CC)C(=O)CN1CCC(c2ccc(OC)c(OC)c2)CC1	.	.	.	.	.	-10
COc1cc2c(cc1OC)-c1cc(NC3CC3)nc(=O)n1CC2	4	9	11	2	-7	41
C[C@@H](Cn1nnc2ccccc21)NC(=O)c1cnn2cccnc12	.	3	.	.	.	10
O=C1OC(c2ccc(O)c(-c3ccccc3)c2)(c2ccc(O)c(-c3ccccc3)c2)c2c(Cl)c(Cl)c(Cl)c(Cl)c21	.	47*	.	.	.	4
CCN(C(=O)c1ccccc1)c1ccc([N+](=O)[O-])cc1	-3	4	4	5	23	4
Cc1cc(C(=O)CSc2nnc(Cc3ccccc3)o2)c(C)n1Cc1ccc2c(c1)OCO2	7	0	1	-14	-14	17
Cc1cc(NC(=O)c2ccc(C)s2)n(-c2nc3ccccc3[nH]2)n1	2	10	-2	9	6	63*
c1ccc2c(Nc3ccc4c(c3)OCCO4)c3c(nc2c1)CCC3	.	8	7	3	9	-35
CC(=O)c1ccc(NC(=O)CN2CCC(O)(c3nccn3C)CC2)cc1	.	8	.	.	.	-52
Cc1n[nH]c(C)c1Cc1c(F)cccc1Cl	.	-2	.	-19	-7	87*
O=C(NCc1c(Cl)cccc1Oc1ccccc1)c1ccccc1	.	10	.	-13	-14	63*
Cc1ccc(S(=O)(=O)NCCNc2ccc([N+](=O)[O-])cc2C(F)(F)F)cc1	-7	9	-13	35*	7	-1
CC(C)CN(CC(C)C)CC(O)COc1ccc([N+](=O)[O-])cc1 (stereo not drawn)	6	4	8	-9	-12	8
